# Measurements as given in ChEMBL document CHEMBL3400028, “Evaluation of Aconitum diterpenoid alkaloids as antiproliferative agents” (2015).
# Tests used:
# Format in all cases: functional
# A549 = assay: Antiproliferative activity against human A549 cells by sulforhodamine B assay
# Summary of the method: (§1)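 Cells in RPMI 1640 (25 mM HEPES, 2 mM L-glutamine, 10% heat-inactivated FBS, antibiotics) at 37 °C, 5% CO2. Seeded at 3–5 × 10³/well with graded concentrations, paclitaxel as assay control, for 72 h. TCA-fixed, stained with 0.04% SRB, dye dissolved in 10 mM Tris, A515 read. GI50 is the concentration halving absorbance versus untreated cells; three or more experiments.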
# KB = assay: Antiproliferative activity against human KB cells by sulforhodamine B assay; summary of the method: as §1
# DU-145 = assay: Antiproliferative activity against human DU145 cells by sulforhodamine B assay; summary of the method: as §1
# [1] = Antiproliferative activity against multidrug-resistant P-gp expressing human KBVIN cells by sulforhodamine B assay
# Summary of the method: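 Vincristine-resistant KB subline kept in 100 nM vincristine, then grown 7–10 days without it before testing. RPMI 1640 with 10% FBS, 37 °C, 5% CO2. 3–5 × 10³ cells/well exposed 72 h to a concentration series, paclitaxel as assay control. SRB staining after TCA fixation, A515 read. GI50 is the 50% absorbance reduction versus untreated cells; three or more experiments.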
# [2] = Selectivity ratio of GI50 for human KB cells to GI50 for multidrug-resistant P-gp expressing human KBVIN cells
# Summary of the method: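 Ratio of GI50 in parental KB to GI50 in P-gp-overexpressing KB-VIN. […] KB-VIN cells were grown 7–10 days without vincristine before the assay.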
structure (smiles),measurement,setting,value
COC[C@]12CC[C@H](O)[C@]34C(NC1)[C@@](O)([C@@H](OC)[C@H]23)[C@@]1(O)C[C@H](OC)[C@H]2C[C@@H]4[C@@H]1[C@H]2OC,GI50,A549,> 20 µM
same,GI50,KB,> 20 µM
same,GI50,DU-145,> 20 µM
same,GI50,[1],> 20 µM
same,RatioGI50,[2],>20
C=C1[C@H]2C[C@@H]3C4N5C[C@]6(C)CCC[C@@]47[C@@H]6[C@@H]5C[C@]3([C@@H]1O)[C@H]7[C@H]2OC(=O)c1ccc(C(F)(F)F)cc1,GI50,A549,10 µM
same,GI50,KB,10 µM
same,GI50,DU-145,10 µM
same,GI50,[1],10 µM
same,RatioGI50,[2],10
C=C1[C@H]2C[C@@H]3C4N5C[C@]6(C)CCC[C@@]47[C@@H]6[C@@]5(O)C[C@]3([C@@H]1OC(=O)CC)[C@H]7[C@H]2OC(=O)CC,GI50,A549,> 20 µM
same,GI50,KB,> 20 µM
same,GI50,DU-145,> 20 µM
same,GI50,[1],> 20 µM
same,RatioGI50,[2],>20
C=C1[C@H]2C[C@@H]3C4N5C[C@]6(C)CCC[C@@]47[C@@H]6[C@@H]5C[C@]3([C@@H]1OC(=O)c1ccc(F)cc1)[C@H]7[C@H]2OC(=O)c1ccc(F)cc1,GI50,A549,8.1 µM
same,GI50,KB,5.2 µM
same,GI50,DU-145,6.8 µM
same,GI50,[1],7.1 µM
same,RatioGI50,[2],0.73
C=C1[C@H]2C[C@H]3C4N5C[C@]6(C)CCC[C@]47[C@H]([C@H]2OC(=O)c2ccc(OC)cc2)C3(C[C@]5(O)[C@H]67)[C@@H]1O,GI50,A549,10 µM
same,GI50,KB,10 µM
same,GI50,DU-145,10 µM
same,GI50,[1],10 µM
same,RatioGI50,[2],10
CCN1C[C@]2(COC)CC[C@H](O)[C@]34C1[C@@H]([C@H](OC)[C@H]23)[C@@]1(O)C[C@H](OC)[C@H]2C[C@@H]4[C@@H]1[C@H]2OC(=O)c1ccccc1,GI50,A549,> 20 µM
same,GI50,KB,> 20 µM
same,GI50,DU-145,> 20 µM
same,GI50,[1],> 20 µM
same,RatioGI50,[2],>20
C=C1[C@H]2C[C@@H]3C4N5C[C@]6(C)CCC[C@@]47[C@@H]6[C@@]5(OC(=O)c4ccc([N+](=O)[O-])cc4)C[C@]3([C@@H]1OC(=O)c1ccc([N+](=O)[O-])cc1)[C@H]7[C@H]2OC(=O)c1ccc([N+](=O)[O-])cc1,GI50,A549,> 20 µM
same,GI50,KB,> 20 µM
same,GI50,DU-145,> 20 µM
same,GI50,[1],> 20 µM
same,RatioGI50,[2],>20
C=C1[C@H]2C[C@@H]3C4N5C[C@]6(C)CCC[C@@]47[C@@H]6[C@@]5(O)C[C@]3([C@@H]1O)[C@H]7[C@H]2OC(=O)c1ccc(C(F)(F)F)cc1,GI50,A549,10 µM
same,GI50,KB,10 µM
same,GI50,DU-145,10 µM
same,GI50,[1],10 µM
same,RatioGI50,[2],10
C=C1[C@H]2C[C@@H]3C4N5C[C@]6(C)CCC[C@@]47[C@@H]6[C@@H]5C[C@]3([C@@H]1OC(C)=O)[C@H]7[C@H]2OC(C)=O,GI50,A549,> 20 µM
same,GI50,KB,> 20 µM
same,GI50,DU-145,> 20 µM
same,GI50,[1],> 20 µM
same,RatioGI50,[2],>20
C=C1[C@H]2C[C@@H]3C4N5C[C@]6(C)CCC[C@@]47[C@@H]6[C@@H]5C[C@]3([C@@H]1OC(C)=O)[C@H]7[C@H]2O,GI50,A549,> 20 µM
same,GI50,KB,> 20 µM
same,GI50,DU-145,> 20 µM
same,GI50,[1],> 20 µM
same,RatioGI50,[2],>20
C=C1[C@H]2C[C@@H]3C4N5C[C@]6(C)CCC[C@@]47[C@@H]6[C@@]5(O)C[C@]3([C@@H]1O)[C@H]7[C@H]2OC(c1ccccc1)(c1ccccc1)c1ccccc1,GI50,A549,6.4 µM
same,GI50,KB,6.6 µM
same,GI50,DU-145,6 µM
same,GI50,[1],5.2 µM
same,RatioGI50,[2],1.3
C=C1[C@H]2C[C@H]3C4N5C[C@]6(C)CCC[C@]47[C@H]([C@H]2O)C3(C[C@]5(O)[C@H]67)[C@@H]1O [PSEUDOKOBUSINE],GI50,A549,> 20 µM
same,GI50,KB,> 20 µM
same,GI50,DU-145,> 20 µM
same,GI50,[1],> 20 µM
same,RatioGI50,[2],>20
C=C1[C@H]2C[C@@H]3C4N5C[C@]6(C)CCC[C@@]47[C@@H]6[C@@H]5C[C@]3([C@@H]1O)[C@H]7[C@H]2OC(=O)c1ccc(F)cc1,GI50,A549,> 20 µM
same,GI50,KB,> 20 µM
same,GI50,DU-145,> 20 µM
same,GI50,[1],> 20 µM
same,RatioGI50,[2],>20
C=C1[C@H]2C[C@@]3(C4C[C@@H]5C6(C)CCC7O[C@H]6N(CC)C4C75[C@@H]3C[C@@H]2OC(C)=O)[C@@H]1OC(C)=O,GI50,A549,> 20 µM
same,GI50,KB,> 20 µM
same,GI50,DU-145,> 20 µM
same,GI50,[1],> 20 µM
same,RatioGI50,[2],>20
